The values that follow come from ChEMBL document CHEMBL3272167, “Antimalarials. 3. 1,2,4-Triazines” (J Med Chem, 1976).

The subject of data set [1] is Plasmodium gallinaceum. Kind of data set: Antimalarial activity against Plasmodium gallinaceum infected in chick assessed as increase in mean survival time at 80 mg/kg, sc administered as single dose 72 hrs after parasite infection. To be noted: route subcutaneous.
In data set [2] the test system is Plasmodium berghei. Put plainly: Antimalarial activity against trophozoite Plasmodium berghei infected in mouse assessed as increase in mean survival time at 320 mg/kg, sc administered as single dose 72 hrs after parasite infection. The format is functional. To be noted: route subcutaneous. In outline:
(§1)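 Mice were infected with P. berghei trophozoites and given one subcutaneous dose of test compound 72 h later. The read-out was the increase in mean survival time of treated over control animals (MSTT vs MSTC); prolongation of 2.5 days was taken as significant, and a 12-day minimum mean survival was required for activity. Survivors at 60 days without parasitemia counted as cured. The maximum dose was 640 mg/kg.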

For data set [3], the system named is Plasmodium gallinaceum. Kind of data set: Antimalarial activity against Plasmodium gallinaceum infected in chick assessed as increase in mean survival time at 320 mg/kg, sc administered as single dose 72 hrs after parasite infection. As to conditions: route subcutaneous.
Data set [4] deals with Plasmodium gallinaceum. Put plainly: Antimalarial activity against Plasmodium gallinaceum infected in chick assessed as increase in mean survival time at 160 mg/kg, sc administered as single dose 72 hrs after parasite infection. To be noted: route subcutaneous.
The subject of data set [5] is Plasmodium berghei. Kind of data set: Antimalarial activity against trophozoite Plasmodium berghei infected in mouse assessed as increase in mean survival time at 160 mg/kg, sc administered as single dose 72 hrs after parasite infection. The format is functional. To be noted: route subcutaneous. In outline:
as §1

Data set [6] concerns Plasmodium berghei. Put plainly: Antimalarial activity against trophozoite Plasmodium berghei infected in mouse assessed as increase in mean survival time at 640 mg/kg, sc administered as single dose 72 hrs after parasite infection. The class given is functional. As to conditions: route subcutaneous. In outline:
as §1

Data set [7] relates to Plasmodium berghei. Kind of data set: Antimalarial activity against trophozoite Plasmodium berghei infected in mouse assessed as increase in mean survival time administered as single dose 72 hrs after parasite infection. The format is functional, organism-based. The method, boiled down:
(§2)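 Mice were infected with P. berghei trophozoites and given one subcutaneous dose of test compound 72 h later, up to a maximum of 640 mg/kg. Mean survival time of treated mice was compared with untreated controls. A 2.5-day prolongation counted as significant, and activity required a mean survival of at least 12 days. Cure meant 60-day survival without parasitemia.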

The test system of data set [8] is Plasmodium gallinaceum. Kind of data set: Antimalarial activity against Plasmodium gallinaceum infected in chick assessed as increase in mean survival time at 640 mg/kg, sc administered as single dose 72 hrs after parasite infection. To be noted: route subcutaneous.
The test system of data set [9] is Mus musculus. Put plainly: Toxicity in trophozoite Plasmodium berghei infected in sc dosed mouse administered as single dose 72 hrs after parasite infection. The format is organism-based. To be noted: in vivo. The method, boiled down: as §2
For data set [10], the system named is Gallus gallus (chicken). Put plainly: Toxicity in Plasmodium gallinaceum infected in chick at 640 mg/kg, sc administered as single dose 72 hrs after parasite infection. To be noted: in vivo.
For data set [11], the system named is Mus musculus. Put plainly: Toxicity in trophozoite Plasmodium berghei infected in mouse at 640 mg/kg, sc administered as single dose 72 hrs after parasite infection. Also noted: dose 640 mg/kg, route subcutaneous. The class given is organism-based. As to conditions: in vivo. The method, boiled down:
as §2

Data set [12] deals with Plasmodium gallinaceum. Put plainly: Antimalarial activity against Plasmodium gallinaceum infected in chick assessed as increase in mean survival time at 480 mg/kg, sc administered as single dose 72 hrs after parasite infection. As to conditions: route subcutaneous.
Data set [13] relates to Plasmodium berghei. Kind of data set: Antimalarial activity against trophozoite Plasmodium berghei infected in mouse assessed as increase in mean survival time at 20 mg/kg, sc administered as single dose 72 hrs after parasite infection. The class given is functional. As to conditions: route subcutaneous. The method, boiled down: as §1
In data set [14] the test system is Plasmodium berghei. Kind of data set: Antimalarial activity against trophozoite Plasmodium berghei infected in mouse assessed as increase in mean survival time at 80 mg/kg, sc administered as single dose 72 hrs after parasite infection. The class given is functional. As to conditions: route subcutaneous. In outline: as §1
The test system of data set [15] is Gallus gallus (chicken). Kind of data set: Toxicity in Plasmodium gallinaceum infected in chick at 480 mg/kg, sc administered as single dose 72 hrs after parasite infection. To be noted: in vivo.
Data set [16] concerns Plasmodium berghei. Put plainly: Antimalarial activity against trophozoite Plasmodium berghei infected in mouse assessed as increase in mean survival time at 10 mg/kg, sc administered as single dose 72 hrs after parasite infection. The format is functional. To be noted: route subcutaneous. In outline:
as §1

The test system of data set [17] is Plasmodium gallinaceum. Put plainly: Antimalarial activity against Plasmodium gallinaceum infected in chick assessed as increase in mean survival time at 240 mg/kg, sc administered as single dose 72 hrs after parasite infection. As to conditions: route subcutaneous.
Data set [18] relates to Plasmodium berghei. Kind of data set: Antimalarial activity against trophozoite Plasmodium berghei infected in mouse assessed as increase in mean survival time at 40 mg/kg, sc administered as single dose 72 hrs after parasite infection. The class given is functional. As to conditions: route subcutaneous. In outline:
as §1

Molecules are shown by their SMILES. Calls of active or inactive are those of the source. No cut-off for these calls is given here.

As for `Nc1nnc(-c2ccc3c(c2)OCO3)c(N)n1`, the T/C in the data set on Plasmodium gallinaceum [1] amounted to 1.7; in the data set with Plasmodium berghei [2], 12.2; with Plasmodium gallinaceum [3], 3.2; in the data set on Plasmodium gallinaceum [4], 3.2; with Plasmodium berghei [5], 7.1; in the data set on Plasmodium berghei [6] it was 15.4.

Consider `Cc1nnc(N)nc1C`, for which the result in the data set with Plasmodium berghei [7] was inactive. In the data set on Plasmodium berghei [6], the MST turned out to be 4.2 days.

As for `Cc1nnc(S)nc1S`, in the data set with Plasmodium gallinaceum [8], the T/C worked out at 4.4. Further, the Activity entry with Mus musculus [9] and in the data set on Gallus gallus (chicken) [10] was “Toxic” throughout.

As to `Nc1nnc(-c2ccccc2)c(-c2ccccc2)n1`, the Activity entry with Mus musculus [9] is recorded as “Toxic”.

`COc1ccc(-c2nnc(/N=C/N(C)C)nc2/N=C/N(C)C)cc1OC`: the result in the data set on Plasmodium berghei [7] was inactive.

For `COc1ccc(-c2nnc(NC(=O)Nc3ccccc3)nc2N)cc1OC`, the outcome in the data set with Plasmodium berghei [7] was inactive.

For `CS(=O)(=O)c1ccc(-c2nnc(N)nc2N)cc1`, the Activity result with Mus musculus [9] is reported as “Toxic”.

Turning to `Cc1ccc(-c2nnc(N)nc2N)cc1C`, the MST in the data set on Plasmodium berghei [6] was found to be 4.9 days.

For the compound `COc1ccc(-c2nnc(N)nc2N)cc1OC`, the MST came to 10.1 days in the data set on Plasmodium berghei [2] and 11.7 days in the data set with Plasmodium berghei [6]. In the data set with Plasmodium gallinaceum [3], the T/C amounted to 7.

With `Cc1ccc(-c2nnc(N)nc2N)cc1Cl`, the T/C with Plasmodium berghei [6] is reported as 9.9.

With `Nc1nnc(-c2ccc(C(F)(F)F)cc2)c(N)n1`, the Activity entry in the data set with Mus musculus [11] and with Gallus gallus (chicken) [15] was “Toxic” in each case. In addition, the T/C in the data set on Plasmodium gallinaceum [12] stood at 9.9; in the data set with Plasmodium berghei [2], 0; in the data set on Plasmodium berghei [13], 12.8; in the data set with Plasmodium berghei [14] it was 0; with Plasmodium gallinaceum [8], 9.9; in the data set on Plasmodium berghei [16] it was 6.8. For the same compound, the T/C in the data set on Plasmodium gallinaceum [17] came to 6.4; in the data set on Plasmodium berghei [5], 0; in the data set with Plasmodium berghei [6], 0; in the data set with Plasmodium berghei [18], 12.8.

Turning to `Nc1nnc(-c2cccc(C(F)(F)F)c2)c(N)n1`, the values for the T/C in the data set with Plasmodium gallinaceum [3] and in the data set on Plasmodium gallinaceum [17] were 1.5 and 2.2, respectively. The MST in the data set on Plasmodium berghei [6] is 4.6 days.

On to `N#C/C(=N/NC(=N)N)c1cccs1.O=[N+]([O-])O`, for which, in the data set on Mus musculus [9], the Activity entry is “Toxic”.

On to `CN(C)/C=N/c1nnc(-c2ccc3c(c2)OCO3)c(/N=C/N(C)C)n1`, for which, in the data set with Plasmodium berghei [7], the outcome was inactive. For the same compound, the T/C with Plasmodium gallinaceum [12] is 1.5. Further, the MST with Plasmodium berghei [6] came to 5.9 days.

With `CSc1nnc(C)c(SC)n1`, the Activity result in the data set on Mus musculus [9] is reported as “Toxic”.

Consider `Cc1n[nH]c(=S)[nH]c1=O`, for which the Activity result in the data set with Mus musculus [9] is on record as “Toxic”.

In the case of `Cc1ccc(S(=O)(=O)NC(=O)Nc2nnc(-c3ccc4c(c3)OCO4)c(N)n2)cc1`, the outcome with Plasmodium berghei [7] was inactive.
